Activity calls are given as the source filed them. The rule behind the calls is not given here.
Legend:
[1] = Activation of PI3K/Akt/mTOR signaling in human SH-SY5Y cells assessed as up regulation of H2O2-induced HO-1 expression at 10 uM preincubated for 6 hrs followed by H2O2 addition and after 24 hrs in presence of MEK1/2 inhibitor U0126 by Western blot analysis; format: cell-based
In short: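 SH-SY5Y cells preincubated 1 h with one inhibitor: SB203580 10 μM, LY294002 5 μM, U0126 10 μM, SP600125 5 μM or rapamycin 100 nM. Then 1 (10 μM) for 6 h, then 600 μM H₂O₂. HO-1 measured by western blot and densitometry. Mean ± S.E.M., three independent experiments.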

SH-SY5Y = assay: Neuroprotection against H2O2-induced cell death in human SH-SY5Y cells assessed as cell viability at 10 uM preincubated for 6 hrs followed by H2O2 addition and measured after 24 hrs in presence of PI3K/Akt/mTOR inhibitor LY294002 by MTT assay relative to control; format: functional; conditions: read-out: Activity
In short: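 SH-SY5Y cells preincubated 1 h with LY294002 (5 μM) or rapamycin (100 nM). Then 1 (10 μM) for 6 h, then 600 μM H₂O₂. Viability by MTT. Mean ± S.E.M., three independent experiments.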

COC(=O)[C@H](Cc1ccccc1)NC(=O)/C=C/c1ccc(O)c(O)c1 [N-CAFFEOYL-PHENYLALANINE METHYL ESTER]
Activity [1]: Active
viability at 10 µM (SH-SY5Y): 60.5%
